Assay results pooled from the literature.
polA: DNA polymerase I, thermostable (polA, Thermus aquaticus, UniProt P19821)
SIRT2: NAD-dependent protein deacetylase sirtuin-2 (SIRT2, Homo sapiens, UniProt Q8IXJ6)
RORC: Nuclear receptor ROR-gamma (RORC, Homo sapiens, UniProt P51449)
AMY2: Pancreatic alpha-amylase (AMY2, Sus scrofa, UniProt P00690)
Maoa: Amine oxidase [flavin-containing] A (Maoa, Rattus norvegicus, UniProt P21396)
SLC22A8: Organic anion transporter 3 (SLC22A8, Homo sapiens, UniProt Q8TCC7)
CDC7: Cell division cycle 7-related protein kinase (CDC7, Homo sapiens, UniProt O00311)

The IC50 of `COC(=O)c1cc2ccc(O)cc2oc1=O` is reported as 129000 nM (polA; enzyme activity, inhibitor).
For `C=C(NC(=O)[C@H](CCCCNC(=S)NCCCCCCCCCCCC)NS(C)(=O)=O)C(=O)N[C@@H](CCCNC(=N)N)C(N)=O`, the IC50 was 30 nM (SIRT2; enzyme activity, inhibitor).
With `O=S(=O)(c1cccc(-c2ccccc2)c1)N1CCc2ccc(OCc3c(F)cccc3Cl)cc21` the IC50 was 250 nM (RORC; ligand displacement, radioligand).
The IC50 of `CCCCCCCCCCCCNC(=S)NCCCC[C@H](NC(=O)C1CCCCC1)C(=O)N[C@H](C)C(=O)N[C@@H](CCCNC(=N)N)C(N)=O` is reported as 160 nM (SIRT2; enzyme activity, inhibitor).
`O=C1Nc2ccc(Cl)cc2/C1=N/NS(=O)(=O)c1ccc(Br)cc1` gave an IC50 of 12800 nM (AMY2; enzyme activity, inhibitor).
`CC1CN(S(=O)(=O)c2cccc(C(F)(F)F)c2)c2cc(OCc3c(F)cccc3Cl)ccc21` (stereo not drawn) has an IC50 of 180 nM (RORC; ligand displacement, radioligand).
`CCCCCCCCCCCCNC(=S)NCCCC[C@H](NC(=O)OCc1ccccc1)C(=O)N[C@@H](Cc1c[nH]c2ccccc12)C(=O)N[C@@H](CCNC(=N)N)C(N)=O` has an IC50 of 160 nM (SIRT2; enzyme activity, inhibitor).
`CCn1ncc2c1-c1cnc(N)c(c1)O[C@H](C)c1cc(F)ccc1-c1nn(C)nc1C2` has an IC50 of 24 nM (Tyrosine-protein kinase Fer (FER, Homo sapiens, UniProt P16591); enzyme activity, inhibitor, radiometric).
`CN1c2ccccc2C(=NN=Cc2cc3ccc(Cl)cc3nc2Cl)CS1(=O)=O` has an IC50 of 2030 nM (Maoa; enzyme activity, inhibitor, fluorescence).
For `CCCCCCCCCCCCNC(=S)NCCCC[C@H](NC(C)=O)C(=O)N[C@@H](C)C(=O)N[C@@H](CCCNC(=N)N)C(N)=O`, the IC50 was 50 nM (SIRT2; enzyme activity, inhibitor).
The IC50 of `O=C1Nc2ccc(Cl)cc2/C1=N/NS(=O)(=O)c1cc(Cl)cc(Cl)c1O` is reported as 1100 nM (AMY2; enzyme activity, inhibitor).
With `O=S(=O)(c1ccnc(C(F)(F)F)c1)N1CCc2ccc(OCc3c(F)cccc3Cl)cc21` the IC50 was 230 nM (RORC; ligand displacement, radioligand).
With `O=C(O)c1cc(-c2ccc(F)cc2F)ccc1O` the IC50 was 720 nM (SLC22A8; transporter uptake, inhibitor).
`O=C(Cc1cccs1)N[C@@H]1C(=O)N2C(C(=O)[O-])=C(C[n+]3ccccc3)CS[C@H]12` has an IC50 of 6000 nM (Chymotrypsinogen A (Bos taurus, UniProt P00766); enzyme activity, inhibitor, fluorescence).
With `Cc1cnc(-c2ccc(-c3ccc(NC(=O)Nc4c(F)cc(F)cc4F)cc3F)c3c2C(=O)NC3)[nH]1` the IC50 was 7.1 nM (Serine/threonine-protein kinase 3 (STK3, Homo sapiens, UniProt Q13188); enzyme activity, inhibitor).
`CC(C)C[C@H](NC(=O)[C@H](Cc1ccccc1)NC(=O)[C@@H](N)Cc1ccc(O)cc1)C(=O)N[C@@H](Cc1ccccc1)C(=O)N[C@@H](CCCNC(=N)N)C(=O)N1CCC[C@H]1C(=O)N[C@@H](CCCNC(=N)N)C(=O)N[C@@H](CC(N)=O)C(N)=O` gave an IC50 of 0.38 nM (Neuromedin-U receptor 1 (Mus musculus, UniProt O55040); ligand displacement, radioligand; cell membranes).
`CCCCCCCCCCCCNC(=S)NCCCC[C@H](NC(=O)OCc1ccccc1)C(=O)N[C@@H](Cc1c[nH]c2ccccc12)C(=O)N[C@@H](CC(N)=O)C(N)=O` gave an IC50 of 260 nM (SIRT2; enzyme activity, inhibitor).
`CC/C=C\C/C=C\C/C=C\C/C=C\C/C=C\CCCC(=O)O` gave an IC50 of greater than 100000 nM (polA; enzyme activity, inhibitor).
The IC50 of `O=C(O)CNC(=O)C(=O)O` is reported as 34000 nM (Lysine-specific demethylase 4D (KDM4D, Homo sapiens, UniProt Q6B0I6); enzyme activity, inhibitor, AlphaScreen).
With `O=C(O)CSc1nnc(Br)n1-c1ccc(C2CC2)c2ccccc12` the IC50 was 3500 nM (SLC22A8; transporter uptake, inhibitor, radiometric; 1 h, oocytes).
The IC50 of `O=C1NCCC12CCN(c1c(Cl)cncc1-c1ccc3cccnc3c1)CC2` is reported as 72 nM (Cyclin-dependent kinase 19, with cyclin C (CDK19, Homo sapiens, UniProt Q9BWU1); ligand displacement).
The IC50 of `c1cnc(OC2CCNCC2)c(-c2nc(Cc3cccc4ncccc34)no2)c1` is reported as 3.5 nM (Glycylpeptide N-tetradecanoyltransferase (Plasmodium falciparum, UniProt Q9U419); enzyme activity, inhibitor, fluorescence).
For `O=C1Nc2ccccc2/C1=N/NS(=O)(=O)c1ccc(Cl)cc1`, the IC50 was 3700 nM (AMY2; enzyme activity, inhibitor).
For `CNC(=O)c1cc2c(Oc3ccc(NC(=O)C4(C(=O)Nc5ccc(F)cc5)CC4)cc3)ccnc2cc1OC`, the IC50 was 29 nM (Ephrin type-A receptor 5 (EPHA5, Homo sapiens, UniProt P54756); enzyme activity, inhibitor, radiometric).
The IC50 of `O=C1Nc2ccc(Cl)cc2/C1=N/NS(=O)(=O)c1ccc(Cl)cc1` is reported as 3100 nM (AMY2; enzyme activity, inhibitor).
With `CCCCCCCCCCCCNC(=S)NCCCC[C@H](NC(=O)OCc1ccccc1)C(=O)N[C@@H](Cc1c[nH]c2ccccc12)C(=O)N[C@@H](CCC(=O)O)C(N)=O` the IC50 was 100 nM (SIRT2; enzyme activity, inhibitor).
With `C=C(C)[C@@H]1CCC(C)=C[C@H]1c1c(O)cc(CCC)cc1O` the IC50 was greater than 10000 nM (Prostaglandin E synthase (PTGES, Homo sapiens, UniProt O14684); enzyme activity, inhibitor).
For `CC(C)[C@@H](N)c1nc2cc(-c3ccncc3F)sc2c(=O)[nH]1`, the IC50 was 1470 nM (CDC7; enzyme activity, inhibitor).
The IC50 of `COc1cccc(S(=O)(=O)N2CCc3ccc(OCc4c(F)cccc4Cl)cc32)c1` is reported as 250 nM (RORC; ligand displacement, radioligand).
With `O=C(O[C@H]1[C@@H]2C=CO[C@@H](O[C@@H]3O[C@H](CO)[C@@H](O)[C@H](O)[C@H]3O)[C@@H]2[C@@]2(CO)O[C@@H]12)c1ccc(O)cc1` the IC50 was 83000 nM (SLC22A8; transporter uptake, inhibitor, radiometric; HEK293; 10 min).
`CC(=O)Oc1ccccc1C(=O)Nc1ncc([N+](=O)[O-])s1` has an IC50 of 154 nM (SLC22A8; transporter uptake, inhibitor).
The IC50 of `CCn1c(-c2nc3cc(C(=O)N4CCC[C@@H](N)C4)cc(OC)c3n2C)cc2cccnc21` is reported as greater than 15800 nM (Muscarinic acetylcholine receptor M2 (CHRM2, Homo sapiens, UniProt P08172); calcium signal, antagonist, fluorescence).
The IC50 of `CC(C)[C@H](N)c1nc2cc(-c3cn[nH]n3)sc2c(=O)[nH]1` is reported as 3630 nM (CDC7; enzyme activity, inhibitor).
`O=S(=O)(c1cccc(C(F)(F)F)c1)N1CCc2ccc(OCc3ccccc3OC(F)(F)F)cc21` has an IC50 of 290 nM (RORC; ligand displacement, radioligand).
The IC50 of `OC[C@@H]1[C@@H](O)[C@H](O)[C@@H](O)[C@@H]2O[C@H]12` is reported as 26700 nM (Beta-glucosidase (GBA2, Homo sapiens, UniProt Q9HCG7); enzyme activity, inhibitor; pH 5, lysate).
`Cc1cccc(Br)c1COc1ccc2c(c1)N(S(=O)(=O)c1cccc(C(F)(F)F)c1)CC2` has an IC50 of 160 nM (RORC; ligand displacement, radioligand).
`CCCCC(=O)N(Cc1ccc(-c2ccccc2-c2nnn[nH]2)cc1)[C@H](C(=O)O)C(C)C` has an IC50 of 250 nM (SLC22A8; transporter uptake, inhibitor).
For `O=C(O)C1=CC(=C(c2ccc(O)c(C(=O)O)c2)c2ccc(O)c(C(=O)O)c2)C=CC1=O`, the IC50 was 540 nM (Flap endonuclease 1 (Homo sapiens, UniProt P39748); enzyme activity, inhibitor; with preincubation).
With `O=S(=O)(c1cccc(C(F)(F)F)c1)N1CCc2ccc(OCc3c(Cl)cccc3C(F)(F)F)cc21` the IC50 was 170 nM (RORC; ligand displacement, radioligand).
For `COc1ccc2c(Oc3ccc4c(C(=O)Nc5ccccc5N)cccc4c3)ccnc2c1`, the IC50 was greater than 500 nM (Tyrosine-protein kinase Fes/Fps (FES, Homo sapiens, UniProt P07332); enzyme activity, inhibitor).
The IC50 of `COc1ccc2cc(C=NN=C3CS(=O)(=O)N(C)c4ccccc43)c(Cl)nc2c1` is reported as 3430 nM (Maoa; enzyme activity, inhibitor, fluorescence).
For `CCNC(=O)[C@H](CCCNC(=N)CF)NC(=O)c1ccccc1`, the IC50 was 157000 nM (Protein-arginine deiminase type-3 (PADI3, Homo sapiens, UniProt Q9ULW8); enzyme activity, inhibitor).
With `CN1CCN(c2ccnc(C(=O)N3CCC[C@H](C(=O)Nc4cccc(-c5ccc6c(c5)C(=O)NC6)c4)C3)c2)CC1` the IC50 was greater than 100000 nM (Histone lysine demethylase PHF8, PHD (PHF8, Homo sapiens, UniProt Q9UPP1); cell-free assay, inhibitor, TR-FRET).
With `O=S(=O)(c1cccc(C(F)(F)F)c1)N1c2cc(OCc3c(F)cccc3Cl)ccc2CC1C(F)(F)F` (stereo not drawn) the IC50 was 190 nM (RORC; ligand displacement, radioligand).
`CC(C)[C@H](N)c1nc2cc(-c3ccnc(Cl)c3)sc2c(=O)[nH]1` has an IC50 of 2200 nM (CDC7; enzyme activity, inhibitor).
